Measured values of several laboratories.
Lines come from different studies, so protocols differ.
Target: Protein-tyrosine kinase 6 (PTK6, Homo sapiens, UniProt Q13882)

COc1ncccc1-c1cnn2ccc(N3CCN(C(=O)OC(C)C)CC3)nc12  remaining binding (binding; competition with immobilised ligand; 1 µM): 61%
Cc1nn(C)cc1-c1nc2c(N3CCN(Cc4ccc(Cl)cc4)CC3)c(Cl)cnc2[nH]1  remaining binding (binding; competition with immobilised ligand; 1 µM): 96%
Cn1cncc1[C@@](O)(COc1ccc(C#N)cc1-c1ccc(OC(F)(F)F)cc1)c1ccc(C#N)cc1  remaining binding (cell-free assay; competition with immobilised ligand; 1 µM): 100%
Cn1cc(-c2cc(F)cc(N3CCn4c(cc5c4CCCC5)C3=O)c2CO)cc(Nc2ccc(N3CCN(C4COC4)CC3)cn2)c1=O  inhibition (enzyme activity; inhibitor; 0.1 µM): 10%
O=c1[nH]c2ccccc2n1C1CCN(Cc2ccc(-c3[nH]c4cc5ncnc5cc4nc3-c3ccccc3)cc2)CC1  remaining signal (cell-free assay; 0.5 µM): 91.1%
Cn1cc(-c2cccc(N3CCc4c(sc5c4CC(C)(C)C5)C3=O)c2CO)cc(Nc2ccncn2)c1=O  inhibition (enzyme activity; inhibitor; 1 µM): 1%
C#Cc1n[nH]c2c(-c3cn([C@@H](C)c4ccccn4)c(=O)[nH]c3=O)cc(F)cc12  inhibition (enzyme activity; inhibitor; 0.1 µM): 5.5%
COc1cc(Nc2ncc(F)c(Nc3ccc4c(n3)NC(=O)C(C)(C)O4)n2)cc(OC)c1OC  inhibition (binding; 10 µM): 82%
CC(C)(C)c1cc(C=C(C#N)C#N)cc(Br)c1O  remaining activity (enzyme activity; inhibitor; 0.5 µM): 91.4%
C#Cc1n[nH]c2c(-c3cn([C@@H](C)c4ccccc4)c(=O)[nH]c3=O)cc(F)cc12  inhibition (enzyme activity; inhibitor; 0.1 µM): 9.4%
